A selection: hits, their analogues and other compounds. The true share with any hit is near 3.7%.
KCNK9 block: human KCNK9 channel inhibition; HEK293 KCNK9, FluxOR thallium flux fluorescence; active compounds read low; B-score at 10 µM; 1.2% of 310,000 active; AID 488922;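 active = ratio B-score over 3 SD below the library mean, with starting fluorescence within 5 SD of its mean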;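 note: negative B-score means less thallium flux so channel inhibition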
KCNQ1 block: human KCNQ1 channel inhibition. B-score at 10 µM. AID 2642. CHO-K1 KCNQ1, FluxOR thallium flux fluorescence; active compounds read high. 1.3% of 310,000 active;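 active = compounds whose thallium flux B-score, printed positive for inhibition, exceeds three library SD while starting fluorescence stays within three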;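 note: channel opened by potassium depolarization with thallium stimulus after 20 min compound exposure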
KCNQ1 pot: potentiates or activates the human KCNQ1 potassium channel; P51787; CHO-K1 KCNQ1, thallium flux FluxOR fluorescence; active compounds read high; B-score at 10 µM; 0.35% of 310,000 active;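 active = fluorescence ratio B-score, a plate-corrected score, at least three library SD, with initial intensity B-score within 5 SD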
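System: CHO-K1 cells stably expressing KCNQ1 / Medium: assay buffer for compound exposure, DMSO matched across wells / Reagent: thallium- and potassium-containing depolarizing buffer / Compound: one concentration, matched DMSO / Incubation: 20 min compound pretreatment at room temperature / Measured by: kinetic FluxOR fluorescence, 10 s baseline plus 110 s post-stimulus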
Kir21 block: inhibitors of mouse Kir2.1 inward-rectifier potassium channel; HEK293-Kir2.1, FluxOR thallium flux fluorescence; active compounds read low; 0.85% of 310,000 active; P35561; B-score at 10 µM;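 active = fluorescence ratio B-score at or below minus 3 SD of library scores, with starting-brightness B-score within 2 SD, cut at about -4.2 in these data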;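 note: channel flux triggered by added potassium and thallium sulfate stimulus; B-score of peak minus minimum fluorescence over baseline after thallium stimulus; more negative B-score means stronger Kir2.1 block with less thallium influx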
Target sequence (P35561 whole entry, looked up): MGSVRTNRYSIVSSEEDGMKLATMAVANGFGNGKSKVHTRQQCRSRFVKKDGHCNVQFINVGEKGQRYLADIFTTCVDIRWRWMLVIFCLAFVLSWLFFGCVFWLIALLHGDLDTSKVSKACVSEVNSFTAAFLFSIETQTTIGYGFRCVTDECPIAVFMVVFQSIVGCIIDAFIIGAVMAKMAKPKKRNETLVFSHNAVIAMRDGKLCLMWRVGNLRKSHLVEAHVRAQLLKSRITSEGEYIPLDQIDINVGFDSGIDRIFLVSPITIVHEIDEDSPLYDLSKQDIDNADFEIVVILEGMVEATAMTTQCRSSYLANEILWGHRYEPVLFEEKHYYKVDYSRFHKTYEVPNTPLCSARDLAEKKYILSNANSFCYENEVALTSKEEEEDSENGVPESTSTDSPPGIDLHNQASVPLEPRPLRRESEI
KCNK3 inh: human KCNK3 channel inhibition, primary screen; O14649; CHO-KCNK3 thallium flux, FluxOR fluorescence; active compounds read low; B-score at 10 µM; 0.84% of 340,000 active;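 active = B-score under library mean minus 4 SD, starting fluorescence ratio at most library mean plus 5 SD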;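 note: more negative B-score means stronger inhibition of thallium flux through KCNK3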
hERG rescue: hERG (human) protection from proarrhythmic block; Q12809; CHO-hERG, FluxOR thallium flux, dofetilide IC70 present; activation (rescue from dofetilide block), less the hit threshold, % at 10 µM; 0.51% of 310,000 active; AID 1511;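 active = activation above the mean of controls blocked by dofetilide plus 5 SD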;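 note: thallium influx through hERG after potassium depolarization seen as dye fluorescence rise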
KCNK3 confirm: confirmation of human KCNK3 two-pore domain potassium channel inhibitors | shares compounds with KCNK3 inh | CHO-KCNK3 thallium flux, FluxOR fluorescence; 0% buffer, 100% carvedilol maximal block | ratio percent of control, % at 10 µM | 99% of 2,400 active;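 active = ratio percent of control, averaged over triplicates, above buffer control mean plus 5 SD, cut at about 64% in these data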;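 note: ratio is the fluorescence rise from min to max over baseline after thallium stimulus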
KCNK3 uninduced: KCNK3 inhibitor counter-screen hit in non-induced cells; non-induced KCNK3 parental cells, FluxOR thallium flux; active compounds read low; 40% of 2,400 active; AID 651747; shares compounds with KCNK3 inh; thallium flux ratio (lower = more inhibition) at 10 µM;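 active = thallium flux ratio, averaged over three wells, more than 5 SD below the buffer control mean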;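 note: host cells are CHO cells without KCNK3 induction; ratio is peak minus trough fluorescence over baseline then normalized to buffer controls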
Active calls of the source: *; i = inactive; · = not tested or not shown.

SMILES | KCNK9 block | KCNQ1 block | KCNQ1 pot | Kir21 block | KCNK3 inh | hERG rescue | KCNK3 confirm | KCNK3 uninduced
CC1=NN(C(=S)Nc2ccccc2)C(C)(C)C1 | i | i | i | 0.02 | i | -6 | · | ·
CC(C)CCNCC(O)CON=C1c2ccccc2-c2ccccc21 (stereo not drawn) | i | i | i | -4.5* | -8.8* | -22 | 104* | i
O=C(NCCSc1c[nH]c2ccccc12)c1ccc(Br)o1 | -7.9* | i | i | 0.42 | -11* | -9 | 98* | i
CCSc1nc(-c2ccc(OC)cc2)ccc1C#N | i | i | i | 0.81 | -8.8* | -8 | 113* | i
Cc1nn2c(-c3cccc(NC(=O)c4ccco4)c3)nnc2c2ccccc12 | i | i | i | 0.31 | -14* | -20 | 106* | i
CCCCn1c(SCC(=O)NNC(=O)c2ccccc2)n[nH]c1=O | · | · | · | · | i | · | · | ·
Cc1cccc(OCC(=O)Nc2ccccc2N2CCCC2)c1C | i | i | i | 0.56 | -9.8* | -16 | 118* | 0.14*
CN(CCCC(=O)O)S(=O)(=O)c1ccc2c(c1)C(=O)c1cc(S(=O)(=O)N(C)CCCC(=O)O)ccc1-2 | i | i | i | -1.1 | i | -8 | · | ·
Cc1nc(-c2ccc(NC(=O)c3ccc(Br)o3)cc2)cs1 | i | i | i | -3.7 | i | -11 | · | ·
COc1ccc(-c2nc3ccccn3c2CN2CCN(c3ccccc3F)CC2)cc1 | i | i | i | 1.1 | -8.8* | -10 | 106* | 0.16*
CCc1ccccc1N(C)S(=O)(=O)c1ccc(-c2cc(C)no2)s1 | i | i | i | 0.97 | -9.9* | -6 | 113* | i
O=C(NCCc1cn2ccccc2n1)c1cc(COc2ccc3ncccc3c2)on1 | i | i | i | -0.86 | -14* | -27 | 130* | i
O=C(Nc1ccccc1N1CCOCC1)c1cc2c(s1)CCCCC2 | i | i | i | 0.4 | -10* | -5 | 118* | i
O=C(COc1ccccc1)Nc1ccccc1N1CCCCC1 | i | i | i | -1.4 | -11* | -4 | 128* | i
CC(NC(=O)c1ccc(C#N)cc1)C1CC2CCC1C2 (stereo not drawn) | i | i | i | 0.06 | i | -3 | · | ·
CCOC(=O)c1cc(C#N)c(N2CCN(c3ccccn3)CC2)nc1-c1ccccc1 | i | i | i | 1.3 | -9.4* | -4 | 99* | i
CC(CS(=O)(=O)c1ccccc1[N+](=O)[O-])N1CCOCC1 (stereo not drawn) | i | i | i | -1.5 | -9.1* | -3 | 84* | i
FC(F)Sc1ccc(NC(=S)NC2CCCC2)cc1 | i | i | i | -1.1 | -11* | -6 | 113* | i
COc1ccc(CN(C(=O)c2ccco2)c2ccc(C)c(C)c2)cc1 | -7.1* | i | i | -1.4 | -11* | -8 | 105* | i
CC1CCCCC1NC(=O)c1ccc2c(c1)[nH]c(=O)n2C1CCCC1 (stereo not drawn) | i | i | i | -1.3 | -9.5* | -8 | 105* | i
CC(OC(=O)C1CCC1)C(=O)Nc1cc(Cl)cc(Cl)c1 (stereo not drawn) | i | i | i | -1.4 | -9* | -12 | 96* | i
CC1(C)CC(=O)c2c(O)cc(OCC(=O)Nc3ccc(S(N)(=O)=O)cc3)cc2O1 | i | i | i | -0.01 | i | -5 | · | ·
Oc1ccc(/C=C/c2ccc3cccc(O)c3n2)cc1Br | i | i | i | 0.75 | -11* | -11 | 135* | 0.12*
Cc1cccc(/C=N/NC(=O)Cn2nnnc2N)n1 | i | i | i | -0.31 | i | -11 | · | ·
O=[N+]([O-])c1ccccc1S(=O)(=O)c1ccccc1[N+](=O)[O-] | i | i | i | 1.6 | i | -9 | · | ·
SMILES | KCNK9 block | KCNQ1 block | KCNQ1 pot | Kir21 block | KCNK3 inh | hERG rescue | KCNK3 confirm | KCNK3 uninduced
Cc1ccc2nnnc(-c3ccccc3)c2c1 | i | i | i | -1.1 | i | -6 | · | ·
CC(OC(=O)c1cccnc1Cl)C(=O)Nc1ccc2c(c1)OCO2 (stereo not drawn) | · | · | · | · | i | · | · | ·
CN(C)C(=O)CSc1nnc(-c2ccc(S(=O)(=O)N3CCCC3)cc2)n1C | i | i | i | 1.2 | i | -7 | · | ·
Cc1cc(NC(=O)CSc2nc3c([nH]c4ccccc43)c(=O)n2-c2cccc(C(F)(F)F)c2)no1 | i | i | i | -0.67 | -11* | -7 | 92* | i
CCOc1ccccc1NC(=O)CSc1nc2ccccc2nc1N1CCOCC1 | i | i | i | 0.39 | i | -12 | · | ·
O=S(=O)(Nc1cccc2ccccc12)c1ccccc1 | i | i | i | -0.15 | i | -10 | · | ·
CS(=O)(=O)c1ccc(SCC(=O)NC2CCS(=O)(=O)C2)c([N+](=O)[O-])c1 (stereo not drawn) | i | i | i | 1.5 | i | -3 | · | ·
O=C(COc1ccc2c(c1)OCO2)NCc1cccs1 | · | · | · | · | i | · | · | ·
Cc1ccc[n+](CC(=O)Nc2cc(C(F)(F)F)ccc2Cl)c1 | i | i | i | 0.64 | i | -4 | · | ·
O=C(CO/N=C/c1cccc([N+](=O)[O-])c1)Nc1ccc2ccccc2c1 | i | i | i | -0.8 | -9.2* | 3 | 98* | i
COc1ccc(/C(C)=N/NS(=O)(=O)c2cc(C)ccc2C)c(OC)c1 | i | i | i | 0.63 | -10* | -8 | 97* | i
COCc1cc(C)nc(SCc2ccc(Cl)cc2)c1C#N | i | i | i | 0.43 | -11* | -6 | 96* | 0.15*
O=C(O)c1cccc(N2C(=O)CSC2c2ccccc2)c1 (stereo not drawn) | i | i | i | -1.5 | i | -4 | · | ·
CC(C)COc1cccc(C(=O)N(CC(=O)Nc2ccccc2C(F)(F)F)Cc2ccco2)c1 | · | · | · | · | i | · | · | ·
O=C1c2cccc3cccc(c23)N1Cc1cccc(F)c1 | i | i | i | 1.6 | -14* | -2 | 101* | i
O=C1/C(=C\c2ccc(O)cc2)SC(=S)N1/N=C/c1ccc(O)cc1 | i | 7* | i | -0.45 | -8.8* | -17 | 109* | 0.15*

Source: PubChem
